Columns and labels:
[1] = Antagonist activity at mouse GPCR by double antibody sandwich ELISA
Summary of the method: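 Double-antibody sandwich ELISA measuring mouse GPCR content, with a GPCR standard. Sample was mixed with diluted standard (37 ℃, 10 min), added to antibody-coated wells, then HRP conjugate was added (37 ℃, 30 min), followed by chromogens A and B and stop solution. OD450 was read within 5 min. Tested at 10 ng/L, 1 ng/mL, 0.1 μg/mL and 10 μg/mL, 30% DMSO in well. Percent inhibition versus no-inhibitor control (100%) from three independent experiments; IC50 from absorbance.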

[2] = species on record: Mus musculus; assay: Antagonist activity at mouse GPCR at 10 ng/L by double antibody sandwich ELISA relative to control

Structure (SMILES)	IC50 [1]	inhibition [2]
C=C1[C@H]2C[C@@]3([C@@H]1OC(C)=O)[C@@H](CC2=O)[C@@]12[C@@H]4[C@@H]3C[C@@H]1[C@@](C)(CC[C@@H]2O)CN4CC	2.62 nM	48.6%
C=C1[C@H]2C[C@@]3([C@@H]1O)[C@@H](C[C@@H]2O)[C@@]12[C@@H]4[C@@H]3C[C@@H]1[C@@](C)(CC[C@@H]2O)CN4CC	> 10 nM	39.4%
C=C1[C@H]2C[C@@]3([C@@H]1S)[C@@H](CC2=S)[C@@]12[C@@H]4[C@@H]3C[C@@H]1[C@@](C)(CC[C@@H]2S)CN4CC	> 10 nM	39.3%
C=C1[C@H]2C[C@@]3([C@@H]1OC(=O)c1ccccc1)[C@@H](CC2=O)[C@@]12[C@@H]4[C@@H]3C[C@@H]1[C@@](C)(CC[C@@H]2O)CN4CC	4.5 nM	37.7%
C=C1[C@H]2C[C@@]3([C@@H]1OC(C)=O)[C@@H](CC2=O)[C@@]12[C@@H](OC(C)=O)CC[C@@]4(C)CN(CC)[C@H]1[C@@H]3C[C@H]42	0.51 nM	65.2%
C=C1[C@H]2C[C@@]3([C@@H]1OC(=O)CC)[C@@H](C/C2=N/OC(=O)CC)[C@@]12[C@@H]4[C@@H]3C[C@@H]1[C@@](C)(CC[C@@H]2O)CN4CC	3.65 nM	50.3%
C=C1[C@H]2C[C@@]3([C@@H]1O)[C@@H](C/C2=N/O)[C@@]12[C@@H]4[C@@H]3C[C@@H]1[C@@](C)(CC[C@@H]2O)CN4CC	0.55 nM	73.3%
C=C1C(=O)[C@]23C[C@H]1C(=O)C[C@H]2[C@@]12[C@@H]4[C@@H]3C[C@@H]1[C@@](C)(CC[C@@H]2O)CN4CC	9.99 nM	54.6%
C=C1[C@H]2C[C@@]3([C@@H]1O)[C@@H](C[C@H]2O)[C@@]12[C@@H]4[C@@H]3C[C@@H]1[C@@](C)(CC[C@@H]2O)CN4CC	> 10 nM	46.3%
C=C1[C@H]2C[C@@]3([C@@H]1O)[C@@H](C/C2=N/NS(=O)(=O)c1ccc(C)cc1)[C@@]12[C@@H]4[C@@H]3C[C@@H]1[C@@](C)(CC[C@@H]2O)CN4CC	> 10 nM	37.7%
C=C1[C@H]2C[C@@]3([C@@H]1O)[C@@H](CC2=O)[C@@]12[C@@H]4[C@@H]3C[C@@H]1[C@@](C)(CC[C@@H]2O)CN4CC	3.21 nM	62.8%
C=C1[C@H]2C[C@@]3([C@@H]1OC(=O)CC)[C@@H](CC2=O)[C@@]12[C@@H](OC(=O)CC)CC[C@@]4(C)CN(CC)[C@H]1[C@@H]3C[C@H]42	0.59 nM	65.9%
CCN1C[C@]2(C)CC[C@H](O)[C@]34[C@@H]1[C@H](C[C@H]23)[C@@]12C[C@@H](C(=O)C[C@H]14)C(CO)(OC(=O)c1cccc(Cl)c1)[C@H]2O (stereo not given in full)	0.23 nM	68.7%
C=C1C(=O)[C@]23C[C@H]1C(=O)C[C@H]2[C@@]12C(=O)CC[C@@]4(C)CN(CC)[C@H]1[C@@H]3C[C@H]42	> 10 nM	34.6%
C=C1[C@H]2C[C@@]3([C@@H]1OC(=O)CCC)[C@@H](CC2=O)[C@@]12[C@@H](OC(=O)CCC)CC[C@@]4(C)CN(CC)[C@H]1[C@@H]3C[C@H]42	0.14 nM	77.4%
C=C1[C@H]2C[C@@]3([C@@H]1OC(=O)COCC)[C@@H](CC2=O)[C@@]12[C@@H](OC(=O)COCC)CC[C@@]4(C)CN(CC)[C@H]1[C@@H]3C[C@H]42	5.91 nM	55%
C=C1[C@H]2C[C@@]3([C@@H]1OC(=O)CCC)[C@@H](CC2=O)[C@@]12[C@@H]4[C@@H]3C[C@@H]1[C@@](C)(CC[C@@H]2O)CN4CC	8.68 nM	49.8%
C=C1[C@H]2C[C@@]3([C@@H]1OC(=O)CC)[C@@H](C/C2=N/OC(=O)CC)[C@@]12[C@@H](OC(=O)CC)CC[C@@]4(C)CN(CC)[C@H]1[C@@H]3C[C@H]42	> 10 nM	36.4%
C=C1[C@H]2C[C@@]3([C@@H]1OC(=O)COC)[C@@H](CC2=O)[C@@]12[C@@H](OC(=O)COC)CC[C@@]4(C)CN(CC)[C@H]1[C@@H]3C[C@H]42	0.08 nM	85.3%
C=C1[C@H]2C[C@@]3([C@@H]1OC(=O)/C=C/c1ccccc1)[C@@H](CC2=O)[C@@]12[C@@H]4[C@@H]3C[C@@H]1[C@@](C)(CC[C@@H]2O)CN4CC	0.29 nM	57.1%

From ChEMBL document CHEMBL4392839, “Syntheses and bioactivities of songorine derivatives as novel G protein-coupled receptor antagonists” (Bioorg Med Chem, 2019)
